Converted amounts (≈) assume the structure as drawn.
Tests used:
Assay type in all cases: functional
[1] = system: Mycobacterium tuberculosis; assay: Antimycobacterial activity against Mycobacterium tuberculosis 19 harbouring KatG Ser315Thr mutant and wild type InhA assessed as reduction in bacterial growth incubated for 7 days by resazurin dye based assay
Outline: (§1)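 REMA broth microdilution: DMSO stocks diluted in 7H9-OADC, standardized inoculum added, final 0.98 to 250 μg/mL; 7 days at 35 °C in normal atmosphere, then 0.01% resazurin and a further 24 h at 35 °C. Read visually. MIC is the lowest concentration preventing the blue-to-pink change. Three independent assays on different days; isoniazid reference, medium, sterility and growth ±2.5% DMSO controls.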

[2] = system: Mycobacterium tuberculosis; assay: Antimycobacterial activity against Mycobacterium tuberculosis 71A harbouring KatG Ser315Thr mutant and wild type InhA assessed as reduction in bacterial growth incubated for 7 days by resazurin dye based assay; outline: as §1
[3] = system: Mycobacterium tuberculosis; assay: Antimycobacterial activity against Mycobacterium tuberculosis BRF45 harbouring KatG Ser315Thr mutant and wild type InhA assessed as reduction in bacterial growth incubated for 7 days by resazurin dye based assay; outline: as §1
[4] = system: Mycobacterium tuberculosis; assay: Antimycobacterial activity against Mycobacterium tuberculosis 91 harbouring KatG Ser315Thr mutant and wild type InhA assessed as reduction in bacterial growth incubated for 7 days by resazurin dye based assay; outline: as §1
[5] = system: Mycobacterium tuberculosis; assay: Antimycobacterial activity against Mycobacterium tuberculosis BRF14 harbouring KatG Ser315Thr mutant and wild type InhA assessed as reduction in bacterial growth incubated for 7 days by resazurin dye based assay; outline: as §1
[6] = system: Mycobacterium tuberculosis; assay: Antimycobacterial activity against Mycobacterium tuberculosis BRF57 harbouring KatG Ser315Thr mutant and wild type InhA assessed as reduction in bacterial growth incubated for 7 days by resazurin dye based assay; outline: as §1
[7] = system: Mycobacterium tuberculosis; assay: Antimycobacterial activity against Mycobacterium tuberculosis BRF16 harbouring KatG Ser315Thr mutant and wild type InhA assessed as reduction in bacterial growth incubated for 7 days by resazurin dye based assay; outline: as §1
[8] = system: Mycobacterium tuberculosis; assay: Antimycobacterial activity against Mycobacterium tuberculosis 3614 harbouring wild type KatG and InhA Ile21Thr mutant assessed as reduction in bacterial growth incubated for 7 days by resazurin dye based assay; outline: as §1
[9] = system: Mycobacterium tuberculosis; assay: Antimycobacterial activity against Mycobacterium tuberculosis 73A harbouring KatG Ser315Thr mutant and wild type InhA assessed as reduction in bacterial growth incubated for 7 days by resazurin dye based assay; outline: as §1

O=C(NN1C(=O)CCC1=O)c1cc2c([nH]c3ccccc32)c(-c2ccc(F)cc2)n1 was tested, and the MIC [1] was 155.43 µM (≈ 62.5 µg/mL), the MIC [2] was 310.86 µM (≈ 125 µg/mL) and the MIC [3] was 77.72 µM (≈ 31.3 µg/mL). The MIC [4] was 310.86 µM (≈ 125 µg/mL), the MIC [5] was 310.86 µM (≈ 125 µg/mL) and the MIC [6] was 310.86 µM (≈ 125 µg/mL). For the same molecule, the MIC [7] was 62.5 µg/mL, the MIC [8] was 155.43 µM (≈ 62.5 µg/mL) and the MIC [9] was 77.72 µM (≈ 31.3 µg/mL).
For COC(=O)c1cc2c([nH]c3ccccc32)c(-c2ccc(N(C)C)cc2)n1, the MIC [1] was 90.55 µM (≈ 31.3 µg/mL), the MIC [2] was greater than 724.32 µM and the MIC [3] was 90.54 µM (≈ 31.3 µg/mL). The MIC [4] was 180.36 µM (≈ 62.3 µg/mL), the MIC [5] was 724.32 µM (≈ 250 µg/mL) and the MIC [6] was 362.16 µM (≈ 125 µg/mL). It also gave an MIC [7] of 362.16 µM, an MIC [8] of 90.54 µM (≈ 31.3 µg/mL) and an MIC [9] of 90.54 µM (≈ 31.3 µg/mL).
Molecule O=C(NN1C(=O)c2ccccc2C1=O)c1cc2c([nH]c3ccccc32)c(-c2ccccc2)n1 has an MIC [1] of 144.64 µM (≈ 62.5 µg/mL), an MIC [2] of 289.27 µM (≈ 125 µg/mL) and an MIC [3] of 144.64 µM (≈ 62.5 µg/mL). For the same molecule, the MIC [4] was 289.27 µM (≈ 125 µg/mL), the MIC [5] was 289.27 µM (≈ 125 µg/mL) and the MIC [6] was 289.27 µM (≈ 125 µg/mL). The MIC [7] was 289.27 µM, the MIC [8] was 144.64 µM (≈ 62.5 µg/mL) and the MIC [9] was 144.64 µM (≈ 62.5 µg/mL).
In the case of NNC(=O)c1ccncc1 [ISONIAZID], the MIC [1] is reported as 2 µM (≈ 0.274 µg/mL), the MIC [2] is reported as 4 µM (≈ 0.549 µg/mL) and the MIC [3] is reported as 4 µM (≈ 0.549 µg/mL). The MIC [4] was 2 µM (≈ 0.274 µg/mL), the MIC [5] was 8 µM (≈ 1.1 µg/mL) and the MIC [6] was 4 µM (≈ 0.549 µg/mL). It also gave an MIC [7] of 8 µM, an MIC [8] of 4 µM (≈ 0.549 µg/mL) and an MIC [9] of 4 µM (≈ 0.549 µg/mL).
O=C(NN1C(=O)c2ccccc2C1=O)c1cc2c([nH]c3ccccc32)c(-c2cccc([N+](=O)[O-])c2)n1 showed an MIC [1] of 261.99 µM (≈ 125 µg/mL), an MIC [2] greater than 523.99 µM and an MIC [3] of 261.99 µM (≈ 125 µg/mL). It also gave an MIC [4] greater than 523.99 µM, an MIC [5] of 523.99 µM (≈ 250 µg/mL) and an MIC [6] greater than 523.99 µM. The MIC [7] was 261.99 µM, the MIC [8] was 261.99 µM (≈ 125 µg/mL) and the MIC [9] was 261.99 µM (≈ 125 µg/mL).
O=C(NN1C(=O)c2ccccc2C1=O)c1cc2c([nH]c3ccccc32)c(-c2ccc(F)cc2)n1 showed an MIC [1] of 138.85 µM (≈ 62.5 µg/mL), an MIC [2] of 277.71 µM (≈ 125 µg/mL) and an MIC [3] of 138.85 µM (≈ 62.5 µg/mL). For the same molecule, the MIC [4] was 277.71 µM (≈ 125 µg/mL), the MIC [5] was 138.85 µM (≈ 62.5 µg/mL) and the MIC [6] was 277.71 µM (≈ 125 µg/mL). It also gave an MIC [7] of 138.85 µM, an MIC [8] of 138.85 µM (≈ 62.5 µg/mL) and an MIC [9] of 138.85 µM (≈ 62.5 µg/mL).
